Assay results reported in ChEMBL document CHEMBL3244279, “Synthesis and pharmacological evaluation of a clofibrate-related tricyclic spirolactone, 5-chloro-4',5-dihydrospiro[benzofuran-2(3H),3'(2'H)-furan]-2'-one” (J Med Chem, 1978).
One block for each molecule: values may come before it. Active and inactive are the calls of the source. The rule behind the calls is not given here.

Legend:
[1] = system: Rattus norvegicus; test: Antilipidemic activity in Triton WR-1339-induced hyperlipidemic Sprague-Dawley rat model assessed as plasma cholesterol level at 0.124 mmol/kg, po (reference value: 166 +/- 17.8 mg/dL)
[2] = system: Rattus norvegicus; test: Antilipidemic activity in sucrose-fed Sprague-Dawley rat assessed as serum cholesterol level at 0.4 mmol/kg, po bid for 7 days measured on day 7 (reference value: 92 +/- 22 mg/dL); assay type: functional
[3] = system: Rattus norvegicus; test: Modulation of liver microsomal protein level in sucrose-fed Sprague-Dawley rat at 0.4 mmol/kg, po bid for 7 days measured per gm of tissue (reference value: 25.0 to 27.2 mg); assay type: functional
[4] = system: Rattus norvegicus; test: Modulation of cytochrome b5 activity in sucrose-fed Sprague-Dawley rat liver microsomes at 0.4 mmol/kg, po bid for 7 days measured per mg of protein (reference value: 0.185 to 0.213 nmol); assay type: functional
Outline: (§1)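 Sucrose-fed male rats dosed orally 0.4 mmol/kg twice daily for 7 days, controls vehicle; livers taken under ether anesthesia, microsomes prepared. Cytochrome P-450 and b5 estimated by the Kinoshita–Horie procedure, per mg microsomal protein. Mean ± SD, n = 5; Student's t test.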

[5] = system: Rattus norvegicus; test: Modulation of triglyceride level in sucrose-fed Sprague-Dawley rat liver at 0.4 mmol/kg, po bid for 7 days (reference value: 7.26 to 8.29 mg/g); assay type: functional
[6] = system: Rattus norvegicus; test: Modulation of liver to body weight ratio in sucrose-fed Sprague-Dawley rat at 0.4 mmol/kg, po bid for 7 days (reference value: 3.88 to 4.06%); assay type: functional
[7] = system: Rattus norvegicus; test: Antilipidemic activity in Triton WR-1339-induced hyperlipidemic Sprague-Dawley rat model assessed as plasma triglyceride level at 0.124 mmol/kg, po (reference value: 98.5 +/- 16.9 mg/dL)
[8] = system: Rattus norvegicus; test: Antilipidemic activity in sucrose-fed Sprague-Dawley rat assessed as serum triglyceride level at 0.4 mmol/kg, po bid for 7 days measured on day 0 (reference value: 157.1 +/- 77.8 mg/dL); assay type: functional
[9] = system: Rattus norvegicus; test: Modulation of cytochrome-P450 activity in sucrose-fed Sprague-Dawley rat liver microsomes at 0.4 mmol/kg, po bid for 7 days measured per mg of protein (reference value: 0.477 to 0.593 nmol); assay type: functional
Outline: as §1

[10] = Drug metabolism in Sprague-Dawley rat serum assessed as esterase-mediated hydrolysis measured after 5 mins; assay type: ADME, cell-free
Outline: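 Pooled serum from ether-anesthetized male Sprague-Dawley rats (300–350 g; aortic blood with EDTA). 0.1 mL of 0.05 M ethanolic stock added to 6.0 mL serum, 37 °C with shaking; samples at 0, 5, 10, 30, 60 min extracted into isooctane–EtOH (95:5) with saturated NaCl; loss of parent read at 250 nm.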

[11] = system: Rattus norvegicus; test: Antilipidemic activity in normal Sprague-Dawley rat assessed at 0.4 mmol/kg, po bid for 7 days; assay type: functional, organism-based
[12] = Drug metabolism in Ringer bicarbonate buffer assessed as hydrolysis at pH 7.4 measured after 60 mins; assay type: physicochemical; details: read-out: Drug metabolism
Outline: (§2)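 Nonenzymatic hydrolysis: 0.1 mL of 0.05 M ethanolic stock added to 6.0 mL Ringer bicarbonate buffer, pH 7.4, 37 °C with shaking. Aliquots at 0–60 min extracted into isooctane–EtOH (95:5) with saturated NaCl; disappearance of parent tracked at 250 nm.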

[13] = system: Rattus norvegicus; test: Modulation of HMG-CoA reductase activity in sucrose-fed Sprague-Dawley rat liver assessed as mevalonic acid formation using DL-3-hydroxy-3-methylglutaryl-3-14C-CoA as substrate at 0.4 mmol/kg, po bid for 7 days (reference value: 8.27 to 8.3 nmol/mg/hr); assay type: functional
[14] = system: Rattus norvegicus; test: Antilipidemic activity in 48-hrs starved normal Sprague-Dawley rat model assessed as plasma triglyceride level at 0.124 mmol/kg, po (reference value: 20.8 +/- 5.5 mg/dL); assay type: functional
[15] = system: Rattus norvegicus; test: Antilipidemic activity in 48-hrs starved normal Sprague-Dawley rat model assessed as plasma cholesterol level at 0.124 mmol/kg, po (reference value: 88.7 +/- 6.9 mg/dL); assay type: functional
[16] = system: Rattus norvegicus; test: Antilipidemic activity in sucrose-fed Sprague-Dawley rat assessed as serum cholesterol level at 0.4 mmol/kg, po bid for 7 days measured on day 0 (reference value: 69 +/- 9 mg/dL); assay type: functional
[17] = system: Rattus norvegicus; test: Antilipidemic activity in sucrose-fed Sprague-Dawley rat assessed as serum triglyceride level at 0.4 mmol/kg, po bid for 7 days measured on day 7 (reference value: 115.6 +/- 19.4 mg/dL); assay type: functional
[18] = system: Rattus norvegicus; test: Modulation of cholesterol level in sucrose-fed Sprague-Dawley rat liver at 0.4 mmol/kg, po bid for 7 days (reference value: 1.81 to 2.17 mg/g); assay type: functional
[19] = system: Rattus norvegicus; test: Modulation of liver weight in sucrose-fed Sprague-Dawley rat at 0.4 mmol/kg, po bid for 7 days (reference value: 11.30 to 13.16 gms); assay type: functional
[20] = system: Rattus norvegicus; test: Modulation of NADPH-cytochrome c reductase activity in sucrose-fed Sprague-Dawley rat liver microsomes assessed as cytochrome c reduction at 0.4 mmol/kg, po bid for 7 days (reference value: 202.5 +/- 27.9 nmol/mg/min); assay type: functional
[21] = system: Rattus norvegicus; test: Modulation of ethylmorphine N-demethylase activity in sucrose-fed Sprague-Dawley rat liver microsomes assessed as formaldehyde formation using ethylmorphine as substrate at 0.4 mmol/kg, po bid for 7 days (reference value: 6.40 to 9.36 nmol/mg/min); assay type: functional
[22] = system: Rattus norvegicus; test: Modulation of cholesterol level in sucrose-fed Sprague-Dawley rat liver at 0.4 mmol/kg, po bid for 7 days (reference value: 2.17 +/- 0.26 mg/g); assay type: functional
[23] = Drug metabolism in Sprague-Dawley rat serum assessed as esterase-mediated hydrolysis at 0.05 M measured after 5 mins; assay type: ADME, cell-free; details: read-out: Drug metabolism
[24] = system: Rattus norvegicus; test: Modulation of liver microsomal protein level in sucrose-fed Sprague-Dawley rat at 0.4 mmol/kg, po bid for 7 days measured per gm of tissue (reference value: 25.0 +/- 2.5 mg); assay type: functional
[25] = system: Rattus norvegicus; test: Modulation of triglyceride level in normal Sprague-Dawley rat liver at 0.4 mmol/kg, po bid for 7 days (reference value: 2.73 to 3.36 mg/g); assay type: functional
[26] = system: Rattus norvegicus; test: Modulation of triglyceride level in sucrose-fed Sprague-Dawley rat liver at 0.4 mmol/kg, po bid for 7 days (reference value: 8.29 +/- 2.24 mg/g); assay type: functional
[27] = system: Rattus norvegicus; test: Modulation of liver to body weight ratio in normal Sprague-Dawley rat at 0.4 mmol/kg, po bid for 7 days (reference value: 4.21 to 4.59%); assay type: functional
[28] = system: Rattus norvegicus; test: Modulation of cytochrome b5 activity in sucrose-fed Sprague-Dawley rat liver microsomes at 0.4 mmol/kg, po bid for 7 days measured per mg of protein (reference value: 0.213 +/- 0.032 nmol); assay type: functional
Outline: as §1

[29] = system: Rattus norvegicus; test: Modulation of ethylmorphine N-demethylase activity in sucrose-fed Sprague-Dawley rat liver microsomes assessed as formaldehyde formation using ethylmorphine as substrate at 0.4 mmol/kg, po bid for 7 days (reference value: 9.36 +/- 0.50 nmol/mg/min); assay type: functional
[30] = system: Rattus norvegicus; test: Modulation of HMG-CoA reductase activity in normal Sprague-Dawley rat liver assessed as mevalonic acid formation using DL-3-hydroxy-3-methylglutaryl-3-14C-CoA as substrate at 0.4 mmol/kg, po bid for 7 days (reference value: 49.1 +/- 6.7 nmol/mg/hr); assay type: functional
[31] = system: Rattus norvegicus; test: Antilipidemic activity in Triton WR-1339-induced hyperlipidemic Sprague-Dawley rat model assessed as plasma cholesterol level at 0.124 mmol/kg, po (reference value: 183 +/- 101 mg/dL)
[32] = system: Rattus norvegicus; test: Antilipidemic activity in 48-hrs starved normal Sprague-Dawley rat model assessed as plasma cholesterol level at 0.124 mmol/kg, po (reference value: 90.1 +/- 8.8 mg/dL); assay type: functional
[33] = system: Rattus norvegicus; test: Antilipidemic activity in 48-hrs starved normal Sprague-Dawley rat model assessed as plasma triglyceride level at 0.124 mmol/kg, po (reference value: 20.9 +/- 11.3 mg/dL); assay type: functional
[34] = Drug metabolism in Ringer bicarbonate buffer assessed as hydrolysis at 0.05 M at pH 7.4 measured after 60 mins; assay type: physicochemical
Outline: as §2

[35] = system: Rattus norvegicus; test: Modulation of HMG-CoA reductase activity in sucrose-fed Sprague-Dawley rat liver assessed as mevalonic acid formation using DL-3-hydroxy-3-methylglutaryl-3-14C-CoA as substrate at 0.4 mmol/kg, po bid for 7 days (reference value: 8.27 +/- 1.18 nmol/mg/hr); assay type: functional
[36] = system: Rattus norvegicus; test: Modulation of cytochrome-P450 activity in sucrose-fed Sprague-Dawley rat liver microsomes at 0.4 mmol/kg, po bid for 7 days measured per mg of protein (reference value: 0.593 +/- 0.059 nmol); assay type: functional
Outline: as §1

[37] = system: Rattus norvegicus; test: Antilipidemic activity in Triton WR-1339-induced hyperlipidemic Sprague-Dawley rat model assessed as plasma triglyceride level at 0.124 mmol/kg, po (reference value: 156 +/- 184 mg/dL)
[38] = system: Rattus norvegicus; test: Modulation of liver to body weight ratio in sucrose-fed Sprague-Dawley rat at 0.4 mmol/kg, po bid for 7 days (reference value: 4.06 +/- 0.25%); assay type: functional
[39] = system: Rattus norvegicus; test: Modulation of cholesterol level in normal Sprague-Dawley rat liver at 0.4 mmol/kg, po bid for 7 days (reference value: 2.73 to 3.28 mg/g); assay type: functional
[40] = system: Rattus norvegicus; test: Modulation of liver weight in sucrose-fed Sprague-Dawley rat at 0.4 mmol/kg, po bid for 7 days (reference value: 13.16 +/- 0.61 gms); assay type: functional
[41] = system: Rattus norvegicus; test: Modulation of liver microsomal protein level in normal Sprague-Dawley rat at 0.4 mmol/kg, po bid for 7 days measured per gm of tissue (reference value: 25.4 to 29.0 mg); assay type: functional
[42] = system: Rattus norvegicus; test: Antilipidemic activity in normal Sprague-Dawley rat assessed as serum cholesterol level at 0.4 mmol/kg, po bid for 7 days (reference value: 59.1 to 81.6 mg/dL); assay type: functional
Outline: (§3)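 Normal male Sprague-Dawley rats dosed orally twice daily, 0.4 mmol/kg […], for 7 days; controls received vehicle. Serum cholesterol and triglycerides measured at end of treatment; two separate experiments. Mean ± SD, n = 5; Student's t test vs control.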

[43] = system: Rattus norvegicus; test: Antilipidemic activity in normal Sprague-Dawley rat assessed as serum triglyceride level at 0.4 mmol/kg, po bid for 7 days (reference value: 61.2 to 69.1 mg/dL); assay type: functional
Outline: as §3

[44] = system: Rattus norvegicus; test: Modulation of liver weight in normal Sprague-Dawley rat at 0.4 mmol/kg, po bid for 7 days (reference value: 6.73 to 8.71 gms); assay type: functional

metabolised at 5 min [10]: > 90%
degraded at 1 h [12]: < 20%
Structure (SMILES): CCOC(=O)C(C)(C)Oc1ccc(Cl)cc1 [CLOFIBRATE]
Activity [1]: 93.2 mg/dL
Activity [2]: 36 mg/dL
Activity [3]: 29.2 mg
Activity [4]: 0.169 nmol
Activity [5]: 3.05 mg/g
Activity [6]: 5.01%
Activity [7]: 22.3 mg/dL
Activity [8]: 153 mg/dL
Activity [9]: 0.806 nmol
Activity [11]: Active
Activity [13]: 2.7 nmol/mg/h
Activity [14]: 24.1 mg/dL
Activity [15]: 87 mg/dL
Activity [16]: 74 mg/dL
Activity [17]: 50.2 mg/dL
Activity [18]: 1.76 mg/g
Activity [19]: 14.32 g
Activity [20]: 308.3 nmol/mg/min
Activity [21]: 7.91 nmol/mg/min

metabolised at 5 min [23]: > 90%
degraded at 1 h [34]: < 20%
Structure (SMILES): O=C1OCCC12Cc1cc(Cl)ccc1O2 (stereo not drawn)
Activity [22]: 2.32 mg/g
Activity [2]: 103 mg/dL
Activity [24]: 27.8 mg
Activity [25]: 3.17 mg/g
Activity [26]: 10.02 mg/g
Activity [27]: 4.5%
Activity [28]: 0.173 nmol
Activity [29]: 9.8 nmol/mg/min
Activity [30]: 45 nmol/mg/h
Activity [31]: 131 mg/dL
Activity [32]: 91.8 mg/dL
Activity [33]: 18.5 mg/dL
Activity [35]: 7.1 nmol/mg/h
Activity [36]: 0.55 nmol
Activity [37]: 20.6 mg/dL
Activity [8]: 142 mg/dL
Activity [38]: 4.18%
Activity [39]: 3.18 mg/g
Activity [40]: 13.16 g
Activity [41]: 27.3 mg
Activity [42]: 58.6 mg/dL
Activity [43]: 66.5 mg/dL
Activity [44]: 7.87 g
Activity [16]: 67 mg/dL
Activity [17]: 121.5 mg/dL
